Measurements collected from several papers.
Each line is one published result; the experiments were not run side by side.
CHEK2: Serine/threonine-protein kinase Chk2 (CHEK2, Homo sapiens, UniProt O96017)
CHEK2 I157T: Serine/threonine-protein kinase Chk2 (CHEK2, Homo sapiens, UniProt O96017, I157T)
CHEK2 R145W: Serine/threonine-protein kinase Chk2 (CHEK2, Homo sapiens, UniProt O96017, R145W)

Structure (SMILES) | target | test | setting | endpoint | result
CS(=O)(=O)N1CCCC(NC(=O)[C@H](CCC2CCCCC2)NC(=O)c2ccc(CNc3ncnc4c3nnn4-c3ccccc3)cc2)C1 (some centres unmarked) | CHEK2 | cell-free assay, competition with immobilised ligand | 0.1 µM | remaining binding | 100%
O=C1Nc2ccc(Cl)cc2C1=Cc1cc(Cl)c(O)c(Cl)c1 | CHEK2 | cell-free assay | 0.5 µM | remaining signal | 70.2%
CCOCCn1cc(C(=O)Nc2ccc(-n3nc(-c4cccnc4)cc3C(F)(F)F)cn2)ccc1=O | CHEK2 | cell-free assay, competition with immobilised ligand | 1 µM | remaining binding | 0%
Oc1cccc(-c2nc(N3CCOCC3)c3oc4ncccc4c3n2)c1 | CHEK2 | cell-free assay | 0.5 µM | remaining signal | 90.4%
COc1cc2nccc(Oc3ccc(NC(=O)Nc4ccc(F)cc4F)c(F)c3)c2cc1OC | CHEK2 | thermal stability, DSF | 10 µM | ΔTm | 5 to 10 °C
CN(C)C1CCN(CC#Cc2nn(C3CCCC3)c3nc(NCc4ccccc4)ncc23)C1 (centres unmarked) | CHEK2 | enzyme activity, inhibitor, FRET | 1 µM | inhibition | 7%
CCCCN(CCCC)C(=O)CN1C[C@H](c2cc(OC)c3c(c2)OCO3)[C@@H](C(=O)O)[C@@H]1CC(C)(C)CCC | CHEK2 | cell-free assay, competition with immobilised ligand | 1 µM | remaining binding | 100%
Cn1c2c(c3ccc(Cl)c(Cl)c31)C(C#N)C1(CCOCC1)NC2=O (centres unmarked) | CHEK2 | thermal stability, DSF | 10 µM | ΔTm | -0.3 °C
CS(=O)(=O)N1CCCC(NC(=O)[C@H](CCC2CCCCC2)NC(=O)c2ccc(CNC(=O)c3cnc4ccccn34)cc2)C1 (some centres unmarked) | CHEK2 | binding, competition with immobilised ligand | 1 µM | remaining binding | 37%
CCCOc1ccc(OC)c(F)c1C(=O)c1ccc(C(=O)N[C@@H]2CNC[C@H]2NC(=O)c2ccc3[nH]ncc3c2)cc1 | CHEK2 I157T | enzyme activity, inhibitor | 10 µM | remaining activity | 16%
N#CCCc1ccc2c(c1)-c1[nH]c3ccc([N+](=O)[O-])cc3c1CC(=O)N2 | CHEK2 | cell-free assay | 0.5 µM | remaining signal | 12.6%
O=C(N1CCS(=O)(=O)CC1)N1C[C@H](c2ccc(OC(F)(F)F)cc2)C[C@H](c2nc(C3CC3)no2)C1 | CHEK2 | cell-free assay, competition with immobilised ligand | 1 µM | remaining binding | 100%
Cn1c2c(Cl)c(Cl)ccc2c2cn[nH]c(=O)c21 | CHEK2 | thermal stability, DSF | 10 µM | ΔTm | -0.4 °C
Cc1cc(NC(=O)c2cccc3cc(-c4cccc5[nH]nc(N)c45)ccc23)ccc1F | CHEK2 R145W | enzyme activity, inhibitor | 0.1 µM | activity vs control | 99%
CCN1CCC2(CC1)NC(=O)c1c(c3ccc(Cl)c(Cl)c3n1C)C2C#N (racemic) | CHEK2 | thermal stability, DSF | 10 µM | ΔTm | -0.2 °C
Cc1ccc(Nc2nccc(N(C)c3ccc4c(C)n(C)nc4c3)n2)cc1S(N)(=O)=O | CHEK2 R145W | enzyme activity, inhibitor | 0.3 µM | inhibition | -4%
Cn1c2c(Cl)c(Cl)ccc2c2cc[nH]c(=O)c21 | CHEK2 | thermal stability, DSF | 10 µM | ΔTm | 0.2 °C
O=C1CCc2cc(Nc3cc(OC4CCOCC4)c([N+](=O)[O-])cc3Cl)ccc2N1 | CHEK2 | cell-free assay, competition with immobilised ligand | 1 µM | remaining binding | 69%
CNC(=O)c1cc(Oc2ccc(NC(=O)Nc3ccc(Cl)c(C(F)(F)F)c3)cc2)ccn1 | CHEK2 I157T | enzyme activity, inhibitor | 0.3 µM | inhibition | -9%
N#CC1c2c([nH]c3c(Cl)c(Cl)ccc23)C(=O)NC12CCCCC2 (racemic) | CHEK2 | thermal stability, DSF | 10 µM | ΔTm | 0.1 °C
